Experimental findings from ChEMBL document CHEMBL1821697, “Design and synthesis of brain penetrant selective JNK inhibitors with improved pharmacokinetic properties for the prevention of neurodegeneration” (Bioorg Med Chem Lett, 2011) are described below.

In data set [1] the target is Mitogen-activated protein kinase 8 (Homo sapiens, UniProt P45983). The experiment in a line: Inhibition of recombinant JNK1 using ser73 of c-jun as substrate preincubated for 15 mins measured after 60 mins by TR-FRET assay. The method, boiled down:
(§1)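 Recombinant JNK enzyme assay run at 10 µM ATP. IC50 values are means of at least three experiments.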
On the technique in general: In TR-FRET formats the signal depends on donor and acceptor labels being close together.

In data set [2] the target is Mitogen-activated protein kinase 9 (Homo sapiens, UniProt P45984). The experiment in a line: Inhibition of recombinant JNK2 using ser73 of c-jun as substrate preincubated for 15 mins measured after 60 mins by TR-FRET assay. The method in brief: as §1
Data set [3] has as its target Mitogen-activated protein kinase 14 (Homo sapiens, UniProt Q16539). The experiment in a line: Inhibition of recombinant p38alpha Thr69/71 of ATF-2 as substrate preincubated for 15 mins measured after 60 mins by TR-FRET assay.
Data set [4] can be described thus: Apparent permeability from apical to basolateral side of MDCK2 cells at 5 uM after 120 mins by LC/MS/MS method. Type of data set: ADME, cell-based, Canis lupus familiaris, MDCK-II. The settings on record: dog, MDCK.
Data set [5] in a line: Oxidative metabolic stability in human liver microsomes assessed as compound remaining at 1 uM after 30 mins. Type of data set: ADME, Microsome. Conditions: read-out: Stability. The method in brief:
(§2)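 Test compound was incubated with mouse, rat or human liver microsomes for 30 min. The read-out is percent of parent compound remaining.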
(Liver microsomes are a subcellular fraction often used to study metabolism.)

The target of data set [6] is Mitogen-activated protein kinase 10 (Homo sapiens, UniProt P53779). The experiment in a line: Inhibition of recombinant JNK3 using ser73 of c-jun as substrate preincubated for 15 mins measured after 60 mins by TR-FRET assay. The method, boiled down:
as §1

For the next data set, the system named is MDR1. The experiment in a line: Efflux ratio of permeability across MDCK2 expressing MDR1 at 5 uM after 120 mins by LC/MS/MS method. Type of data set: ADME, Canis lupus familiaris, MDCK-II. The settings on record: dog, MDCK-MDR1.
A short description of data set [7]: AUC in mouse brain at 1 mg/kg, iv. More on the design: dose 1 mg/kg, route intravenous. Type of data set: ADME, organism-based. The method in brief:
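Mice were dosed intravenously at 1 mg/kg. Brain exposure was expressed as AUC (ng h/mL) alongside the brain/plasma ratio.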

Data set [8] deals with Rattus norvegicus. The experiment in a line: Oral bioavailability in rat at 2 mg/kg. The class given is ADME, organism-based. The settings on record: in vivo. The method in brief: (§3)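 Rats received an oral dose of 2 mg/kg. Plasma AUC is reported in nmol h/mL. Oral bioavailability (F%) was calculated against a 1 mg/kg intravenous dose.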
Data set [9] deals with Rattus norvegicus. The experiment in a line: AUC in rat at 2 mg/kg, po. Type of data set: ADME, organism-based, Plasma. More on the design: dose 2 mg/kg, route oral. The settings on record: in vivo. The method in brief:
as §3

A short description of data set [10]: Ratio of drug level in brain to plasma in mouse at 1 mg/kg, iv. More on the design: dose 1 mg/kg, route intravenous. Conditions: read-out: BPR. The class given is ADME, organism-based. The method, boiled down:
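Single intravenous dose of 1 mg/kg in mice. Brain exposure was reported as brain AUC (ng h/mL), together with the brain-to-plasma ratio.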

Data set [11] in a line: Oxidative metabolic stability in mouse liver microsomes assessed as compound remaining at 1 uM after 30 mins. Type of data set: ADME, Microsome. Conditions: read-out: Stability. The method in brief: as §2
Data set [12] can be described thus: Oxidative metabolic stability in rat liver microsomes assessed as compound remaining at 1 uM after 30 mins. The class given is ADME, Microsome. Conditions: read-out: Stability. The method, boiled down:
as §2

The nature of data set [13]: Half life in rat at 1 mg/kg, iv. The class given is ADME, organism-based. More on the design: dose 1 mg/kg, route intravenous. Conditions: in vivo. The method in brief: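 Rats were given a single intravenous dose of 1 mg/kg. Half-life is reported in min, together with clearance (mL/h/kg).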
Data set [14] addresses Mitogen-activated protein kinase 1 (Homo sapiens, UniProt P28482). The experiment in a line: Inhibition of recombinant ERK2 using Ser383 of Elk-1 as substrate preincubated for 15 mins measured after 60 mins by TR-FRET assay.
A short description of data set [15]: Solubility of the compound in Hank's buffered salt solution at 20 mM at pH 7.4 after 1 hr. The class given is physicochemical.

Mitogen-activated protein kinase 10, sequence (P53779 whole entry): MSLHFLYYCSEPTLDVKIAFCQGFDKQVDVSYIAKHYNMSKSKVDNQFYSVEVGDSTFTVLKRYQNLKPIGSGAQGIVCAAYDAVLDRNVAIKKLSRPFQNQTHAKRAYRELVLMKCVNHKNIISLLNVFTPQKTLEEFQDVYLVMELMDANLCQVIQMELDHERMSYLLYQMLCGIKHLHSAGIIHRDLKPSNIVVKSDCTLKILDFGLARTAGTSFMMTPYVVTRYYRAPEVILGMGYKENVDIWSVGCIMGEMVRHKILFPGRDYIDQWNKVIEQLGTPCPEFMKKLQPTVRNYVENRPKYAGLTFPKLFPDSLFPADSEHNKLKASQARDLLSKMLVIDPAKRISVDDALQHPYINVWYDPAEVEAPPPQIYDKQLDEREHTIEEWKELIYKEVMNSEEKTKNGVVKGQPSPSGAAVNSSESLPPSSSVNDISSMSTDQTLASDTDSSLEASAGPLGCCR
Mitogen-activated protein kinase 9, sequence (P45984 whole entry): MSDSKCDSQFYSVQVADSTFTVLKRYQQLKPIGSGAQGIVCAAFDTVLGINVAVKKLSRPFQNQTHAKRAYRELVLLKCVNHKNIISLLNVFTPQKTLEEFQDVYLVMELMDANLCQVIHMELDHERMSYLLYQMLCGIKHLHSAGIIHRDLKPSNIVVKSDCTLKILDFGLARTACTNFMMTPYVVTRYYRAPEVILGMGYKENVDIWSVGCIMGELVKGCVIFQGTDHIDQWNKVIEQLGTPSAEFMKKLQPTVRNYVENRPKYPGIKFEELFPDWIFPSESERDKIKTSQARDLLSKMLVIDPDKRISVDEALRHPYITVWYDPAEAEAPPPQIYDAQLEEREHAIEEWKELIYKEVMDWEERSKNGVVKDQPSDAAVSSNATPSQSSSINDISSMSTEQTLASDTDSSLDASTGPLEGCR
Mitogen-activated protein kinase 1, sequence (P28482 whole entry): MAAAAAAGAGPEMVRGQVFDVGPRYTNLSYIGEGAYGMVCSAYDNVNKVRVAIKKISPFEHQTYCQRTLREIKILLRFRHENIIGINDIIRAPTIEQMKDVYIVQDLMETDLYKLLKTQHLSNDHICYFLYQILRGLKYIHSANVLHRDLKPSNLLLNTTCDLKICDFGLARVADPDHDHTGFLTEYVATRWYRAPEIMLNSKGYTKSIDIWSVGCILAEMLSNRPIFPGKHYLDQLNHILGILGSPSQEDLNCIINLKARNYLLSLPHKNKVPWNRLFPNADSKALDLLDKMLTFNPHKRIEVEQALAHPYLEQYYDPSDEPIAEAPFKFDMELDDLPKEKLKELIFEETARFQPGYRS
Mitogen-activated protein kinase 8, sequence (P45983 whole entry): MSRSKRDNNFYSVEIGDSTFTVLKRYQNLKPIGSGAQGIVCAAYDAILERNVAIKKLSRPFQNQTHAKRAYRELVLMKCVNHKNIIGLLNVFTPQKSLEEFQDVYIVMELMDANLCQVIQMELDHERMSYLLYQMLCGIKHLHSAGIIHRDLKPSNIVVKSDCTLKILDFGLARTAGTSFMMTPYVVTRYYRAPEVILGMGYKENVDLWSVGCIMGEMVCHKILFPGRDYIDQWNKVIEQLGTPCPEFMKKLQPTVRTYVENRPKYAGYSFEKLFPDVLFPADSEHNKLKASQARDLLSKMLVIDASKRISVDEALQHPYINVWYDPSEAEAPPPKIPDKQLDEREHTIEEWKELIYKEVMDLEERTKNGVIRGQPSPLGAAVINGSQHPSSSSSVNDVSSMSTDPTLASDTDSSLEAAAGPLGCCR
Mitogen-activated protein kinase 14, sequence (Q16539 whole entry): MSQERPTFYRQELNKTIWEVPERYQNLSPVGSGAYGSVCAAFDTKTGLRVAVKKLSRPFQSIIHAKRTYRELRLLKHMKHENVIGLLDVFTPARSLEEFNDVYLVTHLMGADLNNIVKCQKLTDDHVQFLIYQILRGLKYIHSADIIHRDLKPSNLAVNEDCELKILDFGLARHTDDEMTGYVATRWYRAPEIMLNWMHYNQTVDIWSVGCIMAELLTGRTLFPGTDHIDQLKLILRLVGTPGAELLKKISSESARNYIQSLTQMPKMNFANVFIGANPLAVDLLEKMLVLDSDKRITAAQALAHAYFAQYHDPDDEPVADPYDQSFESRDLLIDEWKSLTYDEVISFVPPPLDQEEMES

Usually IC50 stands for the concentration that gives 50% inhibition. In general, Papp A→B refers to the apparent permeability from the apical to the basolateral side of a cell layer. As a reminder, the efflux ratio is a quotient of directional permeabilities that is used to spot active efflux. As usually defined, the AUC is the area under the concentration-time curve, a measure of exposure. One may read the half-life as the time needed for the level to fall by half in the phase considered. A lower half-life goes with rapid decline. Regarding `O=C(CN1C(=O)CCc2ncccc21)Nc1scc(Br)c1-c1ncn[nH]1`, the IC50 is 9 nM in data set [1]; 32 nM in [2]; over 50000 nM in [3]; 14 nM in data set [6]; over 500 nM in data set [14]. Moreover, the Papp A→B at 2 h, 5 µM in data set [4] was 36.8 ×10⁻⁶ cm/s. Further, the remaining at 0.5 h, 1 µM turned out to be 83% in [5], 55% in [11] and 50% in [12]. Moreover, the efflux ratio at 2 h, 5 µM in the data set with MDR1 turned out to be 1.8. For the same molecule, the AUC in [7] worked out at 35 ng·h/mL; with Rattus norvegicus [9], 2720 ng·h/mL. The molecule also returned a F in the data set on Rattus norvegicus [8] of 91%. Besides, the Kp in [10] was 0.24. The half-life in data set [13] was determined as 2.5 min.
As a reminder, the solubility is the concentration that dissolves in the medium under given conditions. As for `O=C(Cc1cccc2cnccc12)Nc1scc(Cl)c1-c1ncn[nH]1`, the solubility at 1 h, 20000 µM in data set [15] worked out at 25 µM. Moreover, in [7], the AUC came to 88 ng·h/mL. The Kp in data set [10] was found to be 0.4. Besides, in data set [12], the remaining at 0.5 h, 1 µM stood at 9%.
For the molecule `O=C(Cn1c(=O)ccc2cc(F)c(F)cc21)Nc1scc(Br)c1-c1ncn[nH]1`, the IC50 in data set [1] was 3 nM; in [2] it was 15 nM; in data set [3] it was over 50000 nM; in [6] it was 5 nM; in data set [14], over 50000 nM. The Papp A→B at 2 h, 5 µM in data set [4] turned out to be 8.31 ×10⁻⁶ cm/s. Also, the remaining at 0.5 h, 1 µM in data set [5] came out at 38%; in data set [11], 14%; in [12] it was 9%. In addition, in the data set on MDR1, the efflux ratio at 2 h, 5 µM stood at 0.68. Further, the AUC was determined as 160 ng·h/mL in [7] and 571 ng·h/mL in the data set with Rattus norvegicus [9]. Moreover, the F in the data set with Rattus norvegicus [8] is 40%. Moreover, the Kp in [10] was found to be 1.4. In addition, the half-life in data set [13] turned out to be 2.3 min.
Take `N#Cc1csc(NC(=O)CN2C(=O)CCc3ccccc32)c1-c1ncn[nH]1`: in data set [15], the solubility at 1 h, 20000 µM turned out to be 95 µM. Further, the remaining at 0.5 h, 1 µM in data set [12] stood at 0%.
